Experiments:
Type in all cases: functional
NCI-H460 = experiment: Cytotoxicity against human NCI-H460 cells
Method in brief: (§1)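 Tested in a 60-cell-line human tumor panel screen; the read-out is growth inhibition, reported as GI50 for each cell line.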

IGROV-1 = experiment: Cytotoxicity against human IGROV1 cells; method in brief: as §1
PC-3 = experiment: Cytotoxicity against human PC3 cells; method in brief: as §1
A498 = experiment: Cytotoxicity against human A498 cells; method in brief: as §1
[1] = Cytotoxicity against human OVCAR3 cells; method in brief: as §1
HCT-116 = experiment: Cytotoxicity against human HCT116 cells; method in brief: as §1
HL-60(TB) = experiment: Cytotoxicity against human HL-60(TB) cells
Method in brief: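 Tested within the NCI 60-cell-line screen, with GI50 as the read-out. Values are the average of two independent experiments. The lowest concentration tested was 10 nM.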

SN12C = experiment: Cytotoxicity against human SN12C cells; method in brief: as §1
[2] = Cytotoxicity against human UACC257 cells
Method in brief: (§2)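 Cell line run as part of the 60-cell-line screening panel; growth inhibition was reported as a GI50 for each line.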

BT-549 = experiment: Cytotoxicity against human BT549 cells; method in brief: as §1
SK-MEL-5 = experiment: Cytotoxicity against human SK-MEL-5 cells; method in brief: as §1
M14 = experiment: Cytotoxicity against human M14 cells; method in brief: as §1
NCI-H23 = experiment: Cytotoxicity against human NCI-H23 cells; method in brief: as §1
NCI-H226 = experiment: Cytotoxicity against human NCI-H226 cells; method in brief: as §1
[3] = Cytotoxicity against human EKVX cells; method in brief: as §1
[4] = Cytotoxicity against human NCI-ADR-RES cells; method in brief: as §1
[5] = Cytotoxicity against human HCT15 cells; method in brief: as §1
[6] = Cytotoxicity against human OVCAR4 cells; method in brief: as §1
NCI-H322M = experiment: Cytotoxicity against human NCI-H322M cells; method in brief: as §1
T47D = experiment: Cytotoxicity against human T47D cells; method in brief: as §2
MDA-MB-231 = experiment: Cytotoxicity against human MDA-MB-231 cells; method in brief: as §1
K562 = experiment: Cytotoxicity against human K562 cells; method in brief: as §1
[7] = read-out: pLC50 (the source's name) (converted)

COc1cc(/C=C/c2cc(OC)c3c(CC=C(C)C)c[nH]c3c2)cc2c1O[C@]1(C)CC[C@@H](O)C(C)(C)[C@H]1C2
GI50 (NCI-H460): 0.372 µM | CC50 (NCI-H460; [7]): 17 µM | TGI (NCI-H460; read-out: pTGI (converted)): 2.19 µM | GI50 (IGROV-1): 1.66 µM | CC50 (IGROV-1; [7]): > 100 µM | TGI (IGROV-1; read-out: pTGI (converted)): 41.7 µM | GI50 (PC-3): 0.24 µM | LC50 (PC-3): > 100 µM | TGI (PC-3; read-out: pTGI (converted)): 17.4 µM | GI50 (A498): 0.138 µM | CC50 (A498; [7]): 5.25 µM | TGI (A498; read-out: pTGI (converted)): 0.603 µM | GI50 ([1]; OVCAR-3): 2.82 µM | CC50 ([1]; OVCAR-3, read-out: pLC50 (the source's name) (converted)): 38 µM | TGI ([1]; OVCAR-3, read-out: pTGI (converted)): 12 µM | GI50 (HCT-116): 0.417 µM | CC50 (HCT-116; [7]): 57.5 µM | TGI (HCT-116; read-out: pTGI (converted)): 12.6 µM | GI50 (HL-60(TB)): 0.191 µM | CC50 (HL-60(TB); [7]): 85.1 µM | TGI (HL-60(TB); read-out: pTGI (converted)): 2.45 µM | GI50 (SN12C): 2.51 µM | LC50 (SN12C): 52.5 µM | TGI (SN12C; read-out: pTGI (converted)): 19.1 µM | GI50 ([2]; UACC-257): 2.09 µM | CC50 ([2]; UACC-257, read-out: pLC50 (the source's name) (converted)): 49 µM | TGI ([2]; UACC-257, read-out: pTGI (converted)): 12.9 µM | GI50 (BT-549): 0.355 µM | CC50 (BT-549; [7]): 67.6 µM | TGI (BT-549; read-out: pTGI (converted)): 15.5 µM | GI50 (SK-MEL-5): 0.263 µM | CC50 (SK-MEL-5; [7]): 1.48 µM | TGI (SK-MEL-5; read-out: pTGI (converted)): 0.676 µM | GI50 (M14): 0.525 µM | CC50 (M14; [7]): 46.8 µM | TGI (M14; read-out: pTGI (converted)): 2.82 µM | GI50 (NCI-H23): 0.646 µM | CC50 (NCI-H23; [7]): 26.9 µM | TGI (NCI-H23; read-out: pTGI (converted)): 3.55 µM | GI50 (NCI-H226): 2.69 µM | CC50 (NCI-H226; [7]): 32.4 µM | TGI (NCI-H226; read-out: pTGI (converted)): 9.77 µM | GI50 [3]: 0.832 µM | CC50 [3, 7]: > 100 µM | TGI ([3]; read-out: pTGI (converted)): 6.61 µM | GI50 [4]: 2.88 µM | CC50 [4, 7]: > 100 µM | TGI ([4]; read-out: pTGI (converted)): 28.8 µM | GI50 ([5]; HCT-15): 0.174 µM | CC50 ([5]; HCT-15, read-out: pLC50 (the source's name) (converted)): 6.17 µM | TGI ([5]; HCT-15, read-out: pTGI (converted)): 1.35 µM | GI50 ([6]; OVCAR-4): 2.45 µM | CC50 ([6]; OVCAR-4, read-out: pLC50 (the source's name) (converted)): > 100 µM | TGI ([6]; OVCAR-4, read-out: pTGI (converted)): 33.1 µM | GI50 (NCI-H322M): 6.31 µM | CC50 (NCI-H322M; [7]): > 100 µM | TGI (NCI-H322M; read-out: pTGI (converted)): 39.8 µM | GI50 (T47D): 1.74 µM | CC50 (T47D; [7]): > 100 µM | TGI (T47D; read-out: pTGI (converted)): 17 µM | GI50 (MDA-MB-231): 0.269 µM | LC50 (MDA-MB-231): 30.9 µM | TGI (MDA-MB-231; read-out: pTGI (converted)): 2.4 µM | GI50 (K562): 0.309 µM | CC50 (K562; [7]): > 100 µM
